HNF4A DNA FP: change in binding of human HNF4 alpha to DNA; P41235; HNF4a-FITC DNA binding, fluorescence polarization, 1 h; activity change, % at 10 µM; hit rate 0.3% among 360,000; AID 1224865; in the data active = activity change above about 30%, passing the limit was not always enough
Rpn11 inh: blocks the human proteasome subunit Rpn11. O00487. human 26S proteasome, Ub4-pepOG fluorescence polarization; 20S core pre-blocked with epoxomicin. inhibition, % at 20 µM. hit rate 0.59% among 360,000;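 active = inhibition at 20 µM, scaled to each plate's controls, above about 33%, limit read from the data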
Target sequence (O00487 whole entry, looked up): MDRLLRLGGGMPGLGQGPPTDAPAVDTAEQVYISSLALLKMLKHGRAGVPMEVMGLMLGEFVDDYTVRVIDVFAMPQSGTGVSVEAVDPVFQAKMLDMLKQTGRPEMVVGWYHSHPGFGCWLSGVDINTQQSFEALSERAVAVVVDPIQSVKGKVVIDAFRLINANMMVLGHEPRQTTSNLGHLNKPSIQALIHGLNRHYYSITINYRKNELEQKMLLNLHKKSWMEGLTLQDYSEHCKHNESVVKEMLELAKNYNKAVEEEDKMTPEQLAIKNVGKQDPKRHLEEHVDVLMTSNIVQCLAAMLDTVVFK
Myeloid diff 2: compounds promoting myeloid differentiation; ER-HoxA9 myeloid progenitors, lysozyme-GFP differentiation, flow cytometry; AID 624256; hit rate 1% among 360,000; calls only at 10 µM;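 active = normalized GFP-positive differentiation at or above the plate's own cutoff, the solvent-only control mean plus 3 SD; inconclusive = no clear call, values can overlap the other calls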;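 also: cells exposed to compound for four days before flow analysis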
TPT1 inh: C. albicans TPT1 enzyme inhibition; hit rate 0.81% among 300,000; inhibition, % at 5 µM; recombinant caTPT1, FP RNA substrate dephosphorylation;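 active = inhibition above the mean of all tested compounds plus 3 SD, set per screening campaign, cut at about 24% in these data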;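 also: plate controls were DMSO alone for no effect and ferristatin control at 100 nM for full effect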
CSN inh: inhibitors of human CSN-mediated cullin deneddylation; AID 651999; Purified CSN, SCF-Nedd8-OG deneddylation, fluorescence polarization; hit rate 0.38% among 360,000; inhibition, % at 12.5 µM; Q92905;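 active = pattern-corrected inhibition above about 35%, with an unprinted fluorescence ratio check between 0.5 and 1.5, limit read from the data, passing the limit was not always enough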;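 also: 0% = enzyme with substrate and 100% = substrate without enzyme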
Target sequence (Q92905 whole entry, looked up, one chain of several): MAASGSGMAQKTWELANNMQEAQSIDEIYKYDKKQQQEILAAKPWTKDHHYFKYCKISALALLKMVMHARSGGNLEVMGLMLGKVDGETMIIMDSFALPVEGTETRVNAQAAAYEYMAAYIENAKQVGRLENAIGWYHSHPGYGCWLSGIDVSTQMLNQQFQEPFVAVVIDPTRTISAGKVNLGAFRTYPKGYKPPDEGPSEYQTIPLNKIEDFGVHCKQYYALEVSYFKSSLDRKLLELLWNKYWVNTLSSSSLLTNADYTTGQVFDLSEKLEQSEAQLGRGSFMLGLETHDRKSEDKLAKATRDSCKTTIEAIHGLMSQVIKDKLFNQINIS
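Assay system: Purified human Csn5 enzyme expressed in HEK293T cells | Amount: Enzyme 0.24 nM | Measured by: Fluorescence polarization readout | Medium: Tris/NaCl/DTT buffer, pH 7.5 | Compound dosing: One concentration, 12.5 µM, 0.25% DMSO | Times: 90 min incubation of compound, enzyme and substrate at room temperature | Control set: no-enzyme wells high, enzyme-with-substrate wells low | Read-out: % inhibition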
Rpn11 inh conf: confirmation of human proteasome Rpn11 inhibitors; shares compounds with Rpn11 inh; inhibition, % at 20 µM; purified human 26S proteasome, Ub4-pepOG fluorescence polarization; proteasome pretreated with epoxomicin; hit rate 29% among 1,900
MMP-2 inh: counter-screen for RPN11 inhibitors: inhibition of human MMP-2; inhibition, % at 20 µM; hit rate 4% among 1,900; recombinant MMP-2, FRET peptide cleavage fluorescence; shares compounds with Rpn11 inh; AID 602330;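 also: human MMP-2 activated beforehand with APMA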
Thrombin inh: blocks bovine thrombin, flagging nonselective RPN11 hits | shares compounds with Rpn11 inh | bovine thrombin cleavage of Ub4-pepOG, fluorescence polarization | inhibition, % at 20 µM | hit rate 13% among 1,900 | AID 602333;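 active = mean inhibition at least 40% at 20 µM, or signal 3 deviations below plate average, so some actives read negative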;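 also: plate controls were thrombin with DMSO for no effect and buffer wells lacking thrombin for full effect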
* marks the source's active call; other numbers are inactive results. Hits are enriched below; roughly 2.3% of the tested compounds scored in any of these assays. Rule as the data show it, unless noted: active = inhibition above about 40%; inactive = the rest.

Screening Cc1ccccc1CC(=O)N1CCOCC1 returned HNF4A DNA FP 2, Rpn11 inh -1, Myeloid diff 2 inactive, TPT1 inh -2 and CSN inh 3.
COc1ccc(-c2nc3ccccc3c(=O)n2N)cc1 was read as HNF4A DNA FP -1, Rpn11 inh -3, Myeloid diff 2 inactive, TPT1 inh -4 and CSN inh 0.
For COc1ccccc1N1CCN(Cc2cc(Br)c(O)c3ncccc23)CC1 the results were HNF4A DNA FP 0, Rpn11 inh 45*, Myeloid diff 2 inconclusive, TPT1 inh -6, CSN inh 1, Rpn11 inh conf 31, MMP-2 inh 34 and Thrombin inh -21.
Screening COc1cc(/C=C2\SC(=O)N(CC(=O)Nc3ccc(C)cc3)C2=O)cc(Cl)c1OCC(=O)O returned HNF4A DNA FP -4, Rpn11 inh 87*, Myeloid diff 2 inactive, TPT1 inh 6, CSN inh 20, Rpn11 inh conf 4, MMP-2 inh -12 and Thrombin inh 25.
`COc1ccc(NS(=O)(=O)c2cc([N+](=O)[O-])ccc2N/N=C/c2c(C)[nH]c3ccccc23)cc1` gave HNF4A DNA FP 77*, Rpn11 inh 65*, Myeloid diff 2 active, CSN inh 18, Rpn11 inh conf 44*, MMP-2 inh -26 and Thrombin inh -16.
For O=[N+]([O-])c1ccc(Cl)cc1P(=O)(O)c1cc(Cl)ccc1[N+](=O)[O-] the results were HNF4A DNA FP -3, Rpn11 inh -5, Myeloid diff 2 inactive and CSN inh -2.
Cc1ccc(NC(=S)Nn2cnnc2)c(C)c1 was read as HNF4A DNA FP -2, Rpn11 inh -22, Myeloid diff 2 inactive and CSN inh 4.
Cc1ccc(-c2nc(NC(=O)CSc3nnc4scc(-c5ccccc5)n34)ns2)cc1 was read as HNF4A DNA FP -3, Rpn11 inh 60*, Myeloid diff 2 active, TPT1 inh 3, CSN inh 37*, Rpn11 inh conf 7, MMP-2 inh -30 and Thrombin inh -2.
Screening O=C(/C=C/c1ccccc1Cl)Nc1cccnc1 returned HNF4A DNA FP 0, Rpn11 inh 0, Myeloid diff 2 inactive, TPT1 inh 1 and CSN inh 6.
`O=C(NCCCN1CCCCCC1)c1ccc2c(Cl)c3c(nc2c1)CCCC3` gave HNF4A DNA FP 0, Rpn11 inh 75*, Myeloid diff 2 inactive, TPT1 inh -4, CSN inh 10, Rpn11 inh conf -15, MMP-2 inh 21 and Thrombin inh -25.
For CC(C)[C@H](NC(=O)c1cc2cc(Cl)ccc2n1C)C(=O)N[C@@H](C(=O)O)c1ccccc1 the results were HNF4A DNA FP 1, Rpn11 inh -4, Myeloid diff 2 inactive, TPT1 inh 4 and CSN inh 3.
For CC(C)(C)S(=O)N1Cc2cc(C(=O)N[C@@H]3CCN(Cc4ccccc4)C3)nc(-c3cccc(-c4cc5ccccc5o4)c3)c2[C@@H]1CCO (stereo partly drawn) the results were HNF4A DNA FP 21, Rpn11 inh 68*, Myeloid diff 2 inactive, CSN inh 9, Rpn11 inh conf 26, MMP-2 inh 15 and Thrombin inh 0.
Screening COc1ccc(/C=C2\SC(=S)N(CC(=O)Nc3nnc(C)s3)C2=O)cc1 returned HNF4A DNA FP -1, Rpn11 inh 41*, Myeloid diff 2 inactive, TPT1 inh -3, CSN inh 2, Rpn11 inh conf 3, MMP-2 inh -8 and Thrombin inh -5.
Screening COc1ccc(C(C(=O)Nc2ccc(F)cc2)N2CCN(C(=O)c3ccco3)CC2)cc1 (stereo not drawn) returned HNF4A DNA FP 6, Myeloid diff 2 inactive and CSN inh -1.
Screening CC(C)C(c1nnnn1Cc1ccco1)N1CCC(C(N)=O)CC1 (stereo not drawn) returned HNF4A DNA FP -31, Rpn11 inh 142*, Myeloid diff 2 inactive, TPT1 inh -2, CSN inh 8, Rpn11 inh conf 15, MMP-2 inh -33 and Thrombin inh 8.
`Cc1ccc(NC(=O)CN2C(=O)S/C(=C\c3ccc(-c4cccc(C(=O)O)c4C)o3)C2=O)cc1` gave TPT1 inh 6.
FC(F)(F)C(F)(F)C(F)(F)c1nnc2ccc(N3CCOCC3)nn12 was read as HNF4A DNA FP 2, Rpn11 inh 92*, Myeloid diff 2 inactive, TPT1 inh -1, CSN inh 1, Rpn11 inh conf -10, MMP-2 inh -20 and Thrombin inh -10.
Nc1c(-c2ccc(F)c(F)c2)nc2ncccn12 was read as HNF4A DNA FP -16, Myeloid diff 2 inactive and CSN inh 4.
For Cc1ccccc1NC(=O)Cn1nnc(S(=O)(=O)c2ccc(C(C)(C)C)cc2)c1N the results were HNF4A DNA FP 13, Rpn11 inh 55*, Myeloid diff 2 inactive, TPT1 inh 1, CSN inh -5, Rpn11 inh conf 31, MMP-2 inh -17 and Thrombin inh -6.
For CCC(=O)N(Cc1ccco1)c1nc(C(=O)Nc2ccc(Cl)cc2)c(C)s1 the results were HNF4A DNA FP 4, Rpn11 inh 44*, Myeloid diff 2 inactive, TPT1 inh 11, CSN inh 10, Rpn11 inh conf 9, MMP-2 inh 26 and Thrombin inh 2.
Screening CC(C)(C)c1nc(NC(=O)Nc2ccccc2)sc1Br returned HNF4A DNA FP 1, Rpn11 inh 6, Myeloid diff 2 inactive, TPT1 inh 2 and CSN inh 4.
`COC(=O)c1c(N)[nH]c(C(=O)c2ccccc2)c1-c1ccccc1Br` gave HNF4A DNA FP 0, Myeloid diff 2 inactive and CSN inh 2.
Cn1c(=O)c2c(nc(C3CC4C5CCC(C5)C4C3)n2C)n(C)c1=O (stereo not drawn) was read as HNF4A DNA FP 5, Rpn11 inh -2, Myeloid diff 2 inactive and CSN inh -1.
COc1ccccc1NC(=O)c1sc2ncn(CC(=O)Nc3ccccc3)c(=O)c2c1C was read as HNF4A DNA FP 11, Rpn11 inh 49*, Myeloid diff 2 inconclusive, TPT1 inh 4, CSN inh 6, Rpn11 inh conf 27, MMP-2 inh 18 and Thrombin inh 9.
Screening CC(C)n1c(CNC(=O)c2ccccc2F)nnc1SCC(=O)c1ccc(F)cc1 returned HNF4A DNA FP 3, Rpn11 inh 12, Myeloid diff 2 inactive and CSN inh 2.

Bioassay records: PubChem BioAssay, several laboratories
